Source: PMC10072318 (Bioorganic & medicinal chemistry letters, 2023)
Entries after “also recorded” stand apart in the source; their conditions may differ.

Tests used:
adult S. mansoni = experiment: Adult S. mansoni severity score assay; assay type: cell-based, Schistosoma mansoni; conditions: for Antischistosomal activity in words: 5 μM, SAR discussion
In short: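 Adult worms were exposed to the test compound at 5 μM. Responses were scored visually at 1, 5, 24 and 48 h using a constrained nomenclature of descriptors for the worm's responses to chemical insult. Each descriptor carries a value, and these values are summed into a severity score ranging from 0 (no activity) to 4 (maximum activity).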

S. mansoni adults = conditions: cited from earlier work
[1] = tested on: S. mansoni schistosomula (post-infective larvae); conditions: cited from earlier work

SMILES	Antischistosomal activity in words (adult S. mansoni)	also measured
O=C(Nc1ccccc1)c1ccc(C(F)(F)F)cc1 [compound 6]	inactive	–
Cc1ccc(NC(=O)c2ccccc2)cc1C [compound 14]	abolished activity	–
O=C(Nc1ccc(Cl)c(Cl)c1)c1ccc(C(F)(F)F)cc1 [compound 9]	–	Time by which adult worm integrity was severely compromised (adult S. mansoni): ≤ 1 h
O=C(Nc1cccc(C(F)(F)F)c1)c1ccccc1 [compound 15]	abolished activity	–
O=C(Nc1cccc(C(F)(F)F)c1)c1ccc(F)cc1 [compound 16]	activity was essentially abolished	–
O=C(Nc1ccccc1)c1ccc(F)cc1 [compound 23]	inactive	–
O=C(Nc1ccc(Cl)c(Cl)c1)c1ccccc1 [compound 25]	some activity was retained	–
O=C(Nc1ccc(Cl)nn1)c1cccc(F)c1 [compound 31, N-(6-chloropyridazin-3-yl)-3-fluorobenzamide]	inactive	–
Cc1ccc(NC(=O)c2ccc(C(F)(F)F)cc2)cc1C [compound 7]	retains substantial potency	–
O=C(Nc1ccc(C(F)(F)F)c(C(F)(F)F)c1)c1cc(Cl)ccc1O [compound 1]	–	Killing of S. mansoni adults in vitro (S. mansoni adults): kill S. mansoni adults; Killing of S. mansoni schistosomula in vitro [1]: kill S. mansoni adults[6] and schistosomula
COc1ccc(NC(=O)c2ccc(C(F)(F)F)cc2)cc1OC [compound 8]	inactive; also recorded: eliminated activity	–
O=C(Nc1ccc(F)c(F)c1)c1ccc(F)cc1 [compound 13]	activity was essentially compromised	–
N#Cc1ccc(C(=O)Nc2cccc(C(F)(F)F)c2)cc1 [compound 18]	abolished activity	–
O=C(Nc1cccc(C(F)(F)F)c1)c1ccc(C(F)(F)F)cc1 [compound 11]	–	Time by which adult worm integrity was severely compromised (adult S. mansoni): ≤ 1 h
